According to ChEMBL document CHEMBL4270638, “Sulfonyl-containing phenyl-pyrrolyl pentane analogues: Novel non-secosteroidal vitamin D receptor modulators with favorable physicochemical properties, pharmacokinetic properties and anti-tumor activity” (Eur J Med Chem, 2018):
≈ marks a conversion by molar mass, not a printed value. Calls of active or inactive are those of the source. No cut-off for these calls is given here.

Tests used:
BXPC-3 = test: Antiproliferative activity against human BxPC3 cells after 24 hrs by MTT assay; format: functional, cell-based; conditions: BXPC-3, 24 h
MCF7 [1] = test: Antiproliferative activity against human MCF7 cells after 24 hrs by MTT assay; format: functional, cell-based; conditions: MCF7, 24 h
[2] = biological target: T1, Retinoic acid receptor RXR-alpha/Vitamin D3 receptor (Homo sapiens, UniProt P11473+P19793); test: Transactivation of recombinant human VDR/RXRalpha expressed in HEK293 cells after 24 hrs by Dual-luciferase reporter gene assay; format: cell-based
T1 sequence (P11473 whole entry): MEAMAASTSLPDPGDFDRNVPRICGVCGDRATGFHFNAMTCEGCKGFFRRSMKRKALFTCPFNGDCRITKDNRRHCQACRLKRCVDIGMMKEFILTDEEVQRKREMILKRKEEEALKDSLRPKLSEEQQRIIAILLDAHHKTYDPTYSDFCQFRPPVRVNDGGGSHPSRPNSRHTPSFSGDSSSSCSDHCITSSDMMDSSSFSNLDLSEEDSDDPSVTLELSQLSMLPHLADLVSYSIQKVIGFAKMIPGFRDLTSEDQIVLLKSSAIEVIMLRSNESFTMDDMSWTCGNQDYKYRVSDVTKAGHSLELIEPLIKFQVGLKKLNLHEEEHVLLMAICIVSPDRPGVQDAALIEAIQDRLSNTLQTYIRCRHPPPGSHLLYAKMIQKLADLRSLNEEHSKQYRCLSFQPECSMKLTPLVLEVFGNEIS
T1 sequence (P19793 whole entry): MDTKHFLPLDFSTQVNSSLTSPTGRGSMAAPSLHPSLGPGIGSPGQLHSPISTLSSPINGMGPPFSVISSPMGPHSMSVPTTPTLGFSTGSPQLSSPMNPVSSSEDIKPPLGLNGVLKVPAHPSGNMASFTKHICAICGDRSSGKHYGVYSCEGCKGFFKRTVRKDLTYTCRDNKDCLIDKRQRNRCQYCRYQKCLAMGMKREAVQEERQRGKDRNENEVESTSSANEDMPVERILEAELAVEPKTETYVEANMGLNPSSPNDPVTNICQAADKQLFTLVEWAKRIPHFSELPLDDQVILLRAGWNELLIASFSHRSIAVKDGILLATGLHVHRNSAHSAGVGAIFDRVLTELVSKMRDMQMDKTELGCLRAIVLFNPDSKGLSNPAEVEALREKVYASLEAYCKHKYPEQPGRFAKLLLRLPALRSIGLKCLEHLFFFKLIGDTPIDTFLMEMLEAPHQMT

MCF7 [3] = test: Cell cycle arrest in human MCF7 cells expressing scrambled siRNA assessed as accumulation at G0/G1 phase at 1 uM after 24 hrs by propidium iodide staining based flow cytometry (reference value: 49.28%); format: functional
MCF7 [4] = test: Antiproliferative activity against human MCF7 cells expressing VDR siRNA assessed as reduction in BrdU incorporation after 16 hrs by ELISA; format: functional, cell-based; conditions: MCF7, 16 h
MCF7 [5] = test: Cell cycle arrest in human MCF7 cells expressing scrambled siRNA assessed as accumulation at G2/M phase at 1 uM after 24 hrs by propidium iodide staining based flow cytometry (reference value: 19.6%); format: functional
MCF7 [6] = test: Cell cycle arrest in human MCF7 cells expressing scrambled siRNA assessed as accumulation at S phase at 1 uM after 24 hrs by propidium iodide staining based flow cytometry (reference value: 29.79%); format: functional
MCF7 [7] = test: Cell cycle arrest in human MCF7 cells expressing VDR siRNA assessed as accumulation at G2/M phase at 1 uM after 24 hrs by propidium iodide staining based flow cytometry (reference value: 17.57%); format: functional
MCF7 [8] = test: Cell cycle arrest in human MCF7 cells expressing VDR siRNA assessed as accumulation at S phase at 1 uM after 24 hrs by propidium iodide staining based flow cytometry (reference value: 32%); format: functional
MCF7 [9] = test: Induction of apoptosis in human MCF7 cells expressing scrambled siRNA assessed as live cells at 1 uM after 24 hrs by Annexin-V-FITC/propidium iodide staining based flow cytometry (reference value: 97.93%); format: functional
MCF7 [10] = test: Induction of apoptosis in human MCF7 cells expressing scrambled siRNA assessed as late apoptotic cells at 1 uM after 24 hrs by Annexin-V-FITC/propidium iodide staining based flow cytometry (reference value: 0.98%); format: functional
MCF7 [11] = test: Induction of apoptosis in human MCF7 cells expressing VDR siRNA assessed as live cells at 1 uM after 24 hrs by Annexin-V-FITC/propidium iodide staining based flow cytometry (reference value: 98.35%); format: functional
MCF7 [12] = test: Induction of apoptosis in human MCF7 cells expressing VDR siRNA assessed as late apoptotic cells at 1 uM after 24 hrs by Annexin-V-FITC/propidium iodide staining based flow cytometry (reference value: 1.01%); format: functional
[13] = Solubility of the compound in water at pH 7.4 by HPLC method; format: physicochemical
Method in brief: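 Aqueous solubility measured at pH 7.4, with samples quantified by HPLC.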

[14] = AUC in Sprague-Dawley rat at 5 mg/kg, iv by HPLC method; format: ADME, organism-based; conditions: in vivo
Method in brief: (§1)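 Male Sprague-Dawley rats, 180–220 g, n = 3 per group. Dosed iv at 5 mg/kg or ip at 20 mg/kg in ethanol/EL/saline (1:1:18). Plasma sampled at 0, 0.083, 0.167, 0.25, 0.5, 1, 2, 4, 8, 12 and 24 h and centrifuged 12000 rpm for 10 min. Plasma drug measured by HPLC; parameters by PK modelling; mean ± SD.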

[15] = Clearance in Sprague-Dawley rat at 5 mg/kg, iv by HPLC method; format: ADME, organism-based; conditions: in vivo; method in brief: as §1
[16] = Mean residence time in Sprague-Dawley rat at 20 mg/kg, ip by HPLC method; format: ADME, organism-based; conditions: in vivo; method in brief: as §1
[17] = Clearance in Sprague-Dawley rat at 20 mg/kg, ip by HPLC method; format: ADME, organism-based; conditions: in vivo; method in brief: as §1
MCF7 [18] = test: Antitumor activity against human MCF7 cells xenografted in Balb/c nude mouse assessed as reduction in tumor growth at 10 mg/kg, ip administered three times a week for three weeks starting from day 7 after tumor cell inoculation; format: functional, organism-based
Method in brief: (§2)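 […] BALB/c-nu mice, 10 weeks old. 1×10^7 MCF-7 cells injected into the left fourth mammary fat pad; dosing began at about 50 mm3 tumour volume (day 7), n = 5 per group. Dosed ip at 10 mg/kg in ethanol/EL/saline 1:1:18, three times weekly for three weeks. Tumour volume by calipers = length × width² × 0.5; tumour weight and body weight recorded.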

Mus musculus [19] = test: Toxicity in Balb/c nude mouse xenografted with human MCF7 cells assessed as effect on body weight at 10 mg/kg, ip administered three times a week for three weeks starting from day 7 after tumor cell inoculation; format: organism-based; conditions: in vivo; method in brief: as §2
MCF7 [20] = test: Antitumor activity against human MCF7 cells xenografted in Balb/c nude mouse assessed as increase in Bax expression at 10 mg/kg, ip administered three times a week for three weeks starting from day 7 after tumor cell inoculation by immunohistochemical analysis; format: functional, organism-based
Mus musculus [21] = test: Hypercalcemic effect in Balb/c nude mouse xenografted with human MCF7 cells assessed as effect on serum calcium level at 10 mg/kg, ip administered three times a week for three weeks starting from day 7 after tumor cell inoculation measured on day 17 during compound dosing (reference value: 0.6 umol/ml); format: ADME, organism-based; conditions: in vivo

Row | IC50 (BXPC-3) [µM] | IC50 (MCF7 [1]) [µM] | EC50 [2] [µM] | IC50 (MCF7 [4]) [µM] | solubility [13] [µg/mL] | AUC [14] [ng·h/mL] | clearance [15] [mL/min] | MRT [16] [h] | CL/F [17] [mL/min] | SMILES | Activity (MCF7 [3]) [%] | Activity (MCF7 [5]) [%] | Activity (MCF7 [6]) [%] | Activity (MCF7 [7]) [%] | Activity (MCF7 [8]) [%] | Activity (MCF7 [9]) [%] | Activity (MCF7 [10]) [%] | Activity (MCF7 [11]) [%] | Activity (MCF7 [12]) [%] | Activity (MCF7 [18]) | Activity (Mus musculus [19]) | other results
1 | 5.13 | 5.16 | 0.00641 | > 50 | 74.6 (≈ 157 µM) | 11800 | 7 | 15.7 | 16.5 | CCN(CC)CCNC(=O)c1ccc(C(CC)(CC)c2ccc(OCSC)c(C)c2)n1CC | 55.26 | 15.96 | 27.95 | 16.01 | 32.42 | 94.7 | 3.65 | 97.35 | 1.67 | Active | Non-Toxic | Activity (MCF7 [20]): Active; Activity (Mus musculus [21]): Non-Toxic
2 | 4.69 | 2.03 | 0.0382 | > 50 | 85.3 (≈ 150 µM) | 7470 | 11.2 | 11.9 | 27.7 | CCN(CC)CCNC(=O)c1cc(C(CC)(CC)c2ccc(OCS(=O)(=O)c3ccccc3)c(C)c2)cn1CC | 55.96 | 13.22 | 29.66 | 19.02 | 26.36 | 94.96 | 3.37 | 97.48 | 1.57 | Active | Non-Toxic | Activity (MCF7 [20]): Active; Activity (Mus musculus [21]): Non-Toxic
